Consider three molecules from publication PMC6030701 (EMBO Reports, 2018).

The target in one series is T1, MSP domain of MOSPD2 (Homo sapiens, UniProt Q8NHP6).
T1 sequence (Q8NHP6 282-490): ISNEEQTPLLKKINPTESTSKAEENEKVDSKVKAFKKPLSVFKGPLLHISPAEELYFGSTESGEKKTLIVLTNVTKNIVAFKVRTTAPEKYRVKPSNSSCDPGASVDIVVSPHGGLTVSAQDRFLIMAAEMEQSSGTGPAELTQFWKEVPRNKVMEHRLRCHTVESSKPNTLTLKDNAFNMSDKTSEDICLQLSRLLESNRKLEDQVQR
Kind of series: Liposome aggregation. It is filed as biochemical. As to conditions: DLS, 25°C.

Series [1] has as its system RD/LD mutant MSP domain of MOSPD2. Kind of series: Liposome aggregation. The conditions noted are these: DLS, 25°C, FFAT peptide 380 nM, RD/LD mutant MSP 760 nM. In kind it is biochemical.
The subject of another series is STARD3 FA/YA. Nature of the series: MSP domain pull-down, STARD3 FA/YA mutant. It is filed as binding. As to conditions: 6His MSP on NTA-Ni2+ resin, HeLa/STARD3 FA/YA protein extract, Western blot. The essentials:
(§1)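 6His-tagged MSP domain (residues 282–490), from E. coli BL21 DE3 (1 mM IPTG, 20°C, 16 h), purified on Ni-NTA and by gel filtration. HeLa stable-line extract in PDB2 incubated 2.5 h, 4°C. Laemmli elution; blotted for STARD3, His, actin.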

For the next series, the system named is STARD3. Kind of series: MSP domain pull-down, STARD3. As to conditions: 6His MSP on NTA-Ni2+ resin, HeLa/STARD3 protein extract, Western blot. In kind it is binding. The essentials: as §1
The series “SEC” concerns the molecule itself. Nature of the series: SEC.

As to “WCSGKGDMSDEDDENEFFDAPEIITMPENLGH [FFAT‐containing peptide]”, the “size of liposome aggregates at end of kinetics” value on MSP domain of MOSPD2 (FFAT peptide 380 nM, MSP MOSPD2 WT 760 nM) was found to be 479 ± 87 nm. For the same molecule, the “size of free liposomes” value on MSP domain of MOSPD2 (size distribution analysis) was 97 ± 15 nm. Besides, the liposome aggregation result in series [1] is “no aggregation was observed”.

B1: wild‐type MSP domain of MOSPD2: recombinant MSP domain of MOSPD2 [282–490], expressed in E. coli (protein)
chain: ISNEEQTPLLKKINPTESTSKAEENEKVDSKVKAFKKPLSVFKGPLLHISPAEELYFGSTESGEKKTLIVLTNVTKNIVAFKVRTTAPEKYRVKPSNSSCDPGASVDIVVSPHGGLTVSAQDRFLIMAAEMEQSSGTGPAELTQFWKEVPRNKVMEHRLRCHTVESSKPNTLTLKDNAFNMSDKTSEDICLQLSRLLESNRKLEDQVQR
modifications: left off: 6His, C-terminal, kept
For B1, in the series on STARD3 FA/YA, the “interaction with STARD3 FA/YA” value is reported as “not with the STARD3 FA/YA mutant”. The “interaction with STARD3” value with STARD3 was “interacted specifically with STARD3”.

B2: MSP domain and coiled‐coil of VAP‐A [8–212], wild type (domain or fragment, human, UniProt Q9P0L0 8-212, looked up)
chain: MAKHEQILVLDPPTDLKFKGPFTDVVTTNLKLRNPSDRKVCFKVKTTAPRRYCVRPNSGIIDPGSTVTVSVMLQPFDYDPNEKSKHKFMVQTIFAPPNTSDMEAVWKEAKPDELMDSKLRCVFEMPNENDKLNDMEPSKAVPLNASKQDGPMPKPHSVSLNDTETRKLMEECKRLQGEMMKLSEENRHLRDEGLRLRKVAHSDKP
Take B2: the “stoichiometry N” value in “SEC” worked out at 2.
